The target in data set [1] is Sphingosine 1-phosphate receptor 3 (Homo sapiens, UniProt Q99500). Put plainly: Agonist activity at human recombinant S1PR3 expressed in CHO cell membranes assessed as [35S]GTPgammaS binding preincubated for 30 mins followed by [35S]GTPgammaS addition measured after 1 hr by topcount analysis. The class given is functional. The method, boiled down:
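Membranes from CHO cells expressing recombinant human S1P1 or S1P3 were used. Buffer was 20 mM Hepes pH 7.4, 100 mM NaCl, 5 mM MgCl2, 0.1% fatty-acid-free BSA, 2.5% DMSO and 50 pM 35S-GTPgammaS. GDP was […] for S1P3. Compound was preincubated 30 min at rt, then incubated 1 h at rt with 35S-GTPgammaS. Bound label was collected by filtration and counted. Specific binding was taken against 10 uM S1P. EC50 was the 50%-of-specific-binding concentration, reported as the geometric mean of at least three independent duplicate runs.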
(Binding of GTPγS marks nucleotide exchange on a G protein.)

In data set [2] the target is T1, Sphingosine 1-phosphate receptor 1 (Homo sapiens, UniProt P21453). Put plainly: Agonist activity at human recombinant S1PR1 expressed in CHO cell membranes assessed as [35S]GTPgammaS binding preincubated for 30 mins followed by [35S]GTPgammaS addition measured after 1 hr by topcount analysis.
Data set [3] deals with Rattus norvegicus. Put plainly: Change in circulating lymphocyte count in Wistar rat at 10 mg/kg administered as single dose through oral gavage after 24 hrs relative to control. The class given is functional. The method, boiled down:
(§1)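 Male Wistar rats (RccHan:WIST; n = 6) were given a single oral gavage dose of compound in DMSO plus 7.5% succinylated gelatine (final 5% DMSO). Blood lymphocytes were counted just before dosing and at later timepoints. Percent change was calculated per animal relative to the pre-dose value and compared with a vehicle-treated group, reported as the mean. A ±15% change was treated as baseline, and a reduction of about 60% or more as maximal.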

For data set [4], the system named is Rattus norvegicus. Put plainly: Change in circulating lymphocyte count in Wistar rat at 10 mg/kg administered as single dose through oral gavage after 6 hrs relative to control. The class given is functional. The procedure, abridged: as §1
Data set [5] deals with Rattus norvegicus. Briefly: Change in circulating lymphocyte count in Wistar rat at 10 mg/kg administered as single dose through oral gavage after 3 hrs relative to control. The class given is functional. The method, boiled down:
as §1

Data set [6] in a line: Apparent oral clearance in Wistar rat plasma at 1 to 10 mg/kg administered through gavage by LC-MS/MS analysis. It counts as ADME, organism-based. The method, boiled down: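 Male Wistar rats received a single oral gavage dose of compound dissolved in DMSO and added to 7.5% succinylated gelatine in water (final 5% DMSO). EDTA plasma was spun at 3000 g for 10 min at 4 °C and analysed by LC-MS/MS after protein precipitation. Oral clearance was estimated from the plasma concentration–time data. In vivo intrinsic clearance used the well-stirred liver model, assuming complete absorption.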

Data set [7] in a line: Selectivity ratio of EC50 for human recombinant S1PR3 expressed in CHO cell membranes to EC50 for human recombinant S1PR1 expressed in CHO cell membranes. It counts as cell-based. The method, boiled down:
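Compound and membranes are pre-incubated 30 min at rt, then incubated 1 h at rt, filtered and counted. EC50 is the concentration giving 50% of S1P-defined specific binding, as the geometric mean of ≥3 independent duplicate runs. Ratio = EC50 S1PR3/EC50 S1PR1.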

Data set [8] is described as follows: Apparent intrinsic clearance in Wistar rat liver microsomes at 1 uM after 2.5 to 15 mins by LC-MS/MS analysis in presence of NADPH. It counts as ADME. The following applies: read-out: CLH(app). The procedure, abridged: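 Compound at 1 uM starting concentration was depleted by 0.5 mg/mL rat liver microsomes in 100 mM sodium phosphate pH 7.4 at 37 °C, with shaking under air. Reactions were started with an NADPH-regenerating system. Samples were taken at 0, 2.5, 5, 10 and 15 min, quenched in ice-cold methanol and analysed by LC-MS/MS. CLint,app came from first-order decay fitting.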
(Liver microsomes are vesicles of endoplasmic reticulum, rich in cytochrome P450 enzymes.)

A short description of data set [9]: Distribution coefficient, log D between 1-octonol and phosphate buffer at pH 7. The following applies: 1-octanol/phosphate buffer. The class given is physicochemical. The method, boiled down:
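Partition was between 1-octanol and phosphate buffer at pH 7.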

Data set [10] can be described thus: Fraction unbound in Wistar rat liver microsomes incubated for 6 hrs by LC-MS/MS based equilibrium dialysis method. The class given is ADME. The procedure, abridged:
(§2)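 Rapid equilibrium dialysis was run on a shaker for 6 h at 37 °C. The donor side held rat plasma (pH 7.2–7.6) or 1 mg/mL rat liver microsomes in phosphate buffer pH 7.4. The receiver side held phosphate buffer pH 7.4. Both sides were measured by LC-MS/MS to give free fraction and recovery.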

Data set [11] in a line: Fraction unbound in Wistar rat plasma incubated for 6 hrs by LC-MS/MS based equilibrium dialysis method. It counts as ADME, cell-free. The method, boiled down:
as §2

Data set [12] relates to Liver microsome. Put plainly: Unbound fraction corrected apparent intrinsic clearance in Wistar rat liver microsomes at 1 uM after 2.5 to 15 mins by LC-MS/MS analysis in presence of NADPH. It counts as ADME. The procedure, abridged:
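Apparent CLint was measured by microsomal substrate depletion: 1 uM start, 0.5 mg/mL rat liver microsomes, pH 7.4, 37 °C, NADPH-regenerating system, sampling 0–15 min, LC-MS/MS. It was then divided by the unbound microsomal fraction, which was determined by rapid equilibrium dialysis of 1 mg/mL microsomes for 6 h at 37 °C.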

Data set [13] can be described thus: Plasma concentration in Wistar rat at 10 mg/kg administered as single dose through oral gavage after 3 hrs by LC-MS/MS analysis. It counts as ADME, organism-based. The method, boiled down: (§3)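 Single oral gavage dose to male Wistar rats in DMSO/7.5% succinylated gelatine (final 5% DMSO). Blood was drawn into EDTA at the lymphocyte-count timepoints. Plasma was prepared at 3000 g for 10 min at 4 °C and analysed by LC-MS/MS after protein precipitation.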

Data set [14] is described as follows: Plasma concentration in Wistar rat at 10 mg/kg administered as single dose through oral gavage after 6 hrs by LC-MS/MS analysis. It counts as ADME, organism-based. The procedure, abridged:
as §3

Data set [15] is described as follows: Plasma concentration in Wistar rat at 10 mg/kg administered as single dose through oral gavage after 24 hrs by LC-MS/MS analysis. It counts as ADME, organism-based. The method, boiled down: as §3
A short description of data set [16]: Plasma concentration in Wistar rat at 10 mg/kg administered as single dose through oral gavage after 72 hrs by LC-MS/MS analysis. It counts as ADME, organism-based. The method, boiled down: as §3
Data set [17] addresses T1, Sphingosine 1-phosphate receptor 1. Put plainly: Partial agonist activity at human recombinant S1PR1 expressed in CHO cells by receptor internalization assay. The class given is cell-based.
For data set [18], the species on record is Rattus norvegicus. Briefly: Intrinsic clearance in rat liver microsomes scaled to body weight. The following applies: in vitro.

Calls of active or inactive are those of the source. No cut-off for these calls is given here.

T1 sequence (P21453 whole entry): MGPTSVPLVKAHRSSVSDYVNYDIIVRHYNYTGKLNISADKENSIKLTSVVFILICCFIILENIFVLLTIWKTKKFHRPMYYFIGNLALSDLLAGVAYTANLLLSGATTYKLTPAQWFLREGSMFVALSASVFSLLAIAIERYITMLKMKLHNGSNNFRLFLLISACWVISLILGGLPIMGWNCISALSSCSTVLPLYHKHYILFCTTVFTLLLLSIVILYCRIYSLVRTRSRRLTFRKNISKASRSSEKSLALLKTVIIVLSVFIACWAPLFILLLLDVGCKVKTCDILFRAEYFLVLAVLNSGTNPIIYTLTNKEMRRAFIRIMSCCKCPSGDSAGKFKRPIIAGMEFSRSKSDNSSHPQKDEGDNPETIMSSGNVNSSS
Chain of Sphingosine 1-phosphate receptor 3 (Q99500 whole entry): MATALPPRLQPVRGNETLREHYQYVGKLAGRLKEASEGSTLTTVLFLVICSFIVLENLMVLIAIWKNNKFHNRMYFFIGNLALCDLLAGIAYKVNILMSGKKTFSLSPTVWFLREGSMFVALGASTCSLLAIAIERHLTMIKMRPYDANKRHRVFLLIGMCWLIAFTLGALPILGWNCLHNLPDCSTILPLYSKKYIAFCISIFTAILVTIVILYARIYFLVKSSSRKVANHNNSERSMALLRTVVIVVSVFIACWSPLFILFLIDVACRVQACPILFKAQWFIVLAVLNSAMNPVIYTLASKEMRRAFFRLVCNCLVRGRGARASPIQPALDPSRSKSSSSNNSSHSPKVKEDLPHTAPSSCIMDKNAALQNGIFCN

As for `CCc1cc(-c2noc(-c3cc(C)cc(CN(C)CC(C)C)c3)n2)cc(C)c1OC[C@@H](O)CNC(=O)CO`, the EC50 (usually the concentration needed to bring the measured effect to its halfway point) in [1] stood at 100 nM; in [2] it was 2.1 nM. For the same molecule, the Activity in [3] is listed as -44%; in data set [4], -53%; in data set [5], -52%. In data set [6], the CL/F (as a rule, the apparent clearance, not corrected for the fraction that reaches the circulation) came out at 8 mL/min/kg. In data set [7], the Ratio EC50 amounted to 48. For the same molecule, the microsomal CLint at 1 µM in data set [8] was 20 µL/min/mg. Further, the logD (usually lipophilicity at a set pH, counting ionised and neutral species) in data set [9] is above 4.1. The fraction unbound (as a rule, the share of the substance not bound to proteins or other matrix) at 6 h was 0.027 in [10] and below 0.001 in data set [11]. The CL free in data set [12] came out at 740 µL/min/mg. In addition, the concentration at 3 h in [13] was 1380 ng/mL. Besides, in [14], the concentration at 6 h was found to be 1120 ng/mL. Besides, the concentration at 24 h in [15] came out at 342 ng/mL. For the same molecule, the concentration at 72 h in data set [16] turned out to be 3.7 ng/mL. Moreover, the result in data set [17] was inactive. Besides, the CL in data set [18] stood at 1330 mL/min/kg.

These data come from ChEMBL document CHEMBL3797028, “Novel S1P1 receptor agonists - Part 4: Alkylaminomethyl substituted aryl head groups” (Eur J Med Chem, 2016).
